Test results taken from ChEMBL document CHEMBL4325822, “Discovery of a tetrazolyl β-carboline with in vitro and in vivo osteoprotective activity under estrogen-deficient conditions” (Medchemcomm, 2018).
Blank lines part the entries; values can stand above or below the compound they belong to. Activity calls are given as the source filed them. The rule behind the calls is not given here.

What was measured:
[1] = molecular target: T1, I-kappa-B kinase (Rattus norvegicus) (UniProt Q9QY78+G3V926+Q6TMG5); assay: Inhibition of IKK in Sprague-Dawley rat calvarial osteoblasts assessed as reduction in TNFalpha-induced NFkB nuclear translocation at 10 nM after 24 hrs by immunofluorescence assay; assay type: cell-based; details: Calvarial osteoblast
Method in brief: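 Primary rat osteoblasts on chamber slides given TNFα (10 ng·ml⁻¹) for 24 h, with or without treatment. Then 4% PFA fixation, 0.1% Triton X-100, anti-NF-κB overnight, and Cy3 anti-rabbit secondary. Fluorescence imaged at excitation 552 nm, emission 570 nm.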

[2] = molecular target: T1, I-kappa-B kinase (Rattus norvegicus); assay: Inhibition of IKK in Sprague-Dawley rat calvarial osteoblasts assessed as reduction in TNFalpha-induced beta-catenin degradation by measuring ratio of beta-catenin level to beta-actin level at 10 nM after 24 hrs by Western blot analysis (reference value: 0.32); assay type: cell-based; details: Calvarial osteoblast
Method in brief: (§1)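 Primary osteoblasts from pooled calvaria of 1-2 day SD rat pups (sequential dispase/collagenase digestion) were grown to 60-70% confluence. They were treated with 17β-estradiol 10 nM in the presence of TNFα 10 ng·ml⁻¹ for 24 h. Whole-cell lysates were immunoblotted, and bands were detected by ECL. Densitometry was normalised to β-actin.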

[3] = Toxicity in Sprague-Dawley rat model of OVX-induced bone loss assessed as total uterine area at 100 ug/kg, sc for 12 weeks (reference value: 0.11 +/- 0.003 mm2); assay type: organism-based; details: in vivo, 0.1 mg/kg, 2016 h
[4] = tested on: Rattus norvegicus; assay: Antiosteoporotic activity in Sprague-Dawley rat model of OVX-induced bone loss assessed as increase in femoral bone strength by measuring energy at 100 ug/kg, sc administered 5 days/week for 12 weeks by 3 point bending test (reference value: 46.27 +/- 4.36 mJ); assay type: functional
[5] = tested on: Rattus norvegicus; assay: (§2) Antiosteoporotic activity in Sprague-Dawley rat model of OVX-induced bone loss assessed as protection against microarchitectural deterioration by measuring structural model index at 100 ug/kg, sc administered 5 days/week for 12 weeks by microcomputed tomographic analysis (reference value: 2.07 +/- 0.06); assay type: functional
[6] = tested on: Rattus norvegicus; assay: as §2, with “ratio of bone volume/[…]” for “structural model index”, “4.68” for “2.07”, “0.58%)” for “0.06)”; assay type: functional
[7] = molecular target: T1, I-kappa-B kinase (Rattus norvegicus); assay: Inhibition of IKK in TNFalpha-simulated Sprague-Dawley rat calvarial osteoblasts assessed as ratio of IkBalpha level to beta-actin level at 10 nM after 24 hrs by Western blot analysis (reference value: 0.78); assay type: cell-based; details: Calvarial osteoblast; method in brief: as §1
[8] = Toxicity in Sprague-Dawley rat model of OVX-induced bone loss assessed as luminal area at 100 ug/kg, sc for 12 weeks (reference value: 0.01 +/- 0.0004 mm2); assay type: organism-based; details: in vivo, 0.1 mg/kg, 2016 h
[9] = tested on: Rattus norvegicus; assay: Antiosteoporotic activity in Sprague-Dawley rat model of OVX-induced bone loss assessed as bone formation rate at 100 ug/kg, sc administered 5 days/week for 12 weeks by microcomputed tomographic analysis (reference value: 0.171 +/- 0.005 um3/um2/day); assay type: functional
Method in brief: (§3)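 Female Sprague-Dawley rats, 10-12 weeks old, ten per group, were ovariectomized and left 12 weeks for osteopenia. They were then dosed once daily by oral gavage for 12 weeks in 1% gum acacia vehicle. The estradiol arm received 100 µg·kg⁻¹ subcutaneously five days a week. Tetracycline and calcein were given intraperitoneally at 20 mg·kg⁻¹ each. Femur cross-sections (50 µm) were imaged by fluorescence microscopy for MAR and BFR.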

[10] = tested on: Rattus norvegicus; assay: as §2, with “trabecular bone pattern factor” for “structural model index”, “10.81” for “2.07”, “0.68 /millimeter)” for “0.06)”; assay type: functional
Method in brief: (§4)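 Adult female Sprague-Dawley rats were ovariectomized and left 12 weeks to become osteopenic. They then received 12 weeks of once-daily oral gavage (1% gum acacia vehicle) or subcutaneous estradiol, five days a week. Femurs were collected at sacrifice and scanned by micro-CT for BMD and trabecular microarchitecture. Ten rats per group; mean ± SEM.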

[11] = molecular target: T1, I-kappa-B kinase (Rattus norvegicus); assay: Inhibition of IKK in Sprague-Dawley rat calvarial osteoblasts assessed as reduction in TNFalpha-induced NFkB signaling by measuring ratio of nuclear p65 level to beta-actin level at 10 nM after 24 hrs by Western blot analysis (reference value: 2.97); assay type: cell-based; details: Calvarial osteoblast
[12] = molecular target: T1, I-kappa-B kinase (Rattus norvegicus); assay: Inhibition of IKK in Sprague-Dawley rat calvarial osteoblasts assessed as reduction in TNFalpha-induced IkBalpha phosphorylation by measuring ratio of phosphorylated IkBalpha level to beta-actin level at 10 nM after 24 hrs by Western blot analysis (reference value: 2.32); assay type: cell-based; details: Calvarial osteoblast; method in brief: as §1
[13] = tested on: Rattus norvegicus; assay: Antiosteoporotic activity in Sprague-Dawley rat model of OVX-induced bone loss assessed as increase in femoral bone strength by measuring stiffness at 100 ug/kg, sc administered 5 days/week for 12 weeks by 3 point bending test (reference value: 122.07 +/- 12.18 N/mm); assay type: functional
[14] = tested on: Rattus norvegicus; assay: as §2, with “trabecular number” for “structural model index”, “0.56” for “2.07”, “0.06 /millimeter)” for “0.06)”; assay type: functional; method in brief: as §4
[15] = tested on: Rattus norvegicus; assay: Antiosteoporotic activity in Sprague-Dawley rat model of OVX-induced bone loss assessed as mineral apposition rate at 100 ug/kg, sc administered 5 days/week for 12 weeks by microcomputed tomographic analysis (reference value: 0.169 +/- 0.004 umeter/day); assay type: functional; method in brief: as §3
[16] = molecular target: T1, I-kappa-B kinase (Rattus norvegicus); assay: Inhibition of IKK in TNFalpha-simulated Sprague-Dawley rat calvarial osteoblasts assessed as ratio of Bcl2 level to beta-actin level at 10 nM after 24 hrs by Western blot analysis (reference value: […]); assay type: cell-based; details: Calvarial osteoblast
[17] = Toxicity in Sprague-Dawley rat model of OVX-induced bone loss assessed as luminal epithelial height at 100 ug/kg, sc for 12 weeks (reference value: 27.29 +/- 0.96 umeter); assay type: organism-based; details: in vivo, 0.1 mg/kg, 2016 h
[18] = Toxicity in Sprague-Dawley rat model of OVX-induced bone loss assessed as uterine weight at 100 ug/kg, sc for 12 weeks (reference value: 0.12 +/- 0.02 g); assay type: organism-based; details: in vivo, 0.1 mg/kg, 2016 h
[19] = molecular target: T1, I-kappa-B kinase (Rattus norvegicus); assay: Inhibition of IKK in TNFalpha-simulated Sprague-Dawley rat calvarial osteoblasts assessed as ratio of Bcl-xL level to beta-actin level at 10 nM after 24 hrs by Western blot analysis (reference value: 0.69); assay type: cell-based; details: Calvarial osteoblast; method in brief: as §1
[20] = tested on: Rattus norvegicus; assay: as §2, with “trabecular separation” for “structural model index”, “1.31” for “2.07”, “0.06 millimeter)” for “0.06)”; assay type: functional; method in brief: as §4
[21] = molecular target: T1, I-kappa-B kinase (Rattus norvegicus); assay: Inhibition of IKK in Sprague-Dawley rat calvarial osteoblasts assessed as reduction in TNFalpha-induced NFkB signaling by measuring ratio of cytosolic p65 level to beta-actin level at 10 nM after 24 hrs by Western blot analysis (reference value: 0.99); assay type: cell-based; details: Calvarial osteoblast
[22] = tested on: Rattus norvegicus; assay: Antiosteoporotic activity in Sprague-Dawley rat model of OVX-induced bone loss assessed as decrease in serum CTX level at 100 ug/kg, sc administered 5 days/week for 12 weeks by ELISA; assay type: functional, organism-based
Method in brief: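 Ovariectomy model as above: 12 weeks of osteopenia, then 12 weeks of daily gavage or subcutaneous estradiol. Serum was separated at autopsy, and CTX and PINP were measured by ELISA kits.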

[23] = molecular target: T1, I-kappa-B kinase (Rattus norvegicus); assay: Inhibition of IKK in TNFalpha-simulated Sprague-Dawley rat calvarial osteoblasts assessed as ratio of Bax level to beta-actin level at 10 nM after 24 hrs by Western blot analysis (reference value: 1.25); assay type: cell-based; details: Calvarial osteoblast; method in brief: as §1
[24] = tested on: Calvarial osteoblast; assay: Increase in Runx2 protein expression in Sprague-Dawley rat calvarial osteoblasts at 100 pM after 48 hrs by Western blot analysis; assay type: functional, cell-based
Method in brief: (§5)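 Rat calvarial osteoblasts (pooled 1–2-day pups, collagenase/dispase digests) at 60–70% confluence treated 48 h. Whole-cell lysates immunoblotted with primary antibody overnight at 4 °C, then HRP secondary, with ECL detection. Densitometry gives fold change normalized to β-actin versus untreated cells. Mean ± SEM of three independent experiments.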

[25] = tested on: Calvarial osteoblast; assay: Osteogenic activity in Sprague-Dawley rat calvarial osteoblasts assessed as mineralized nodule formation at 100 pM after 21 days by alizarin red-S staining based light microscopic method; assay type: functional, cell-based
Method in brief: (§6)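 Osteoblasts at 10,000–15,000 cells/cm² in duplicate plates, 21 days in differentiation medium, medium changed every 48 h. Cells fixed in 4% PFA, stained with alizarin red-S (40 mM, pH 4.5, 30 min) and photographed. Stain extracted with 10% acetic acid, pH brought to 4.5 with ammonium hydroxide, read at 405 nm, normalized to cell number.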

[26] = Induction of osteoblast differentiation in Sprague-Dawley rat calvarial osteoblasts assessed as alkaline phosphatase activity at 100 pM after 48 hrs using PNPP as substrate by spectrophotometric method relative to control; assay type: functional
Method in brief: (§7)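 Calvarial osteoblasts at 2 × 10³ cells/well. Treated 48 h with varied concentrations in differentiation medium (5% charcoal-treated FBS, 10 mM β-glycerophosphate, 50 µg·mL⁻¹ ascorbic acid). Total ALP read with PNPP substrate at 405 nm. Cell-free wells check for compound interference with substrate or absorbance.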

[27] = Induction of osteoblast differentiation in Sprague-Dawley rat calvarial osteoblasts assessed as alkaline phosphatase activity after 48 hrs using PNPP as substrate by spectrophotometric method; assay type: functional, cell-based; method in brief: as §7
[28] = Increase in OCN mRNA expression in Sprague-Dawley rat calvarial osteoblasts at 100 pM by RT-PCR method relative to control; assay type: functional, Calvarial osteoblast
Method in brief: (§8)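 Primary calvarial osteoblasts were lysed in TRIzol after treatment, and total RNA was extracted. Transcripts were quantified by real-time PCR using the comparative CT (ΔΔCT) method.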

[29] = Increase in BMP2 mRNA expression in Sprague-Dawley rat calvarial osteoblasts at 100 pM by RT-PCR method relative to control; assay type: functional, Calvarial osteoblast; method in brief: as §8
[30] = tested on: Calvarial osteoblast; assay: Osteogenic activity in Sprague-Dawley rat calvarial osteoblasts assessed as mineralized nodule formation at 100 pM after 21 days by alizarin red-S staining based colorimetric method; assay type: functional; method in brief: as §6
[31] = Increase in Runx2 mRNA expression in Sprague-Dawley rat calvarial osteoblasts at 100 pM by RT-PCR method relative to control; assay type: functional, Calvarial osteoblast
[32] = tested on: Calvarial osteoblast; assay: Increase in BMP2 protein expression in Sprague-Dawley rat calvarial osteoblasts at 100 pM after 48 hrs by Western blot analysis; assay type: functional, cell-based
Method in brief: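 Rat calvarial osteoblasts at 60-70% confluence were treated 48 h. Whole-cell lysates were blotted, blocked in 5% milk, and probed with primary antibody overnight at 4 °C, then with HRP secondary and ECL detection. Densitometry was normalized to β-actin; fold change versus untreated cells, three independent experiments, mean ± SEM.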

[33] = tested on: Calvarial osteoblast; assay: Increase in OCN protein expression in Sprague-Dawley rat calvarial osteoblasts at 100 pM after 48 hrs by Western blot analysis; assay type: functional, cell-based; method in brief: as §5
[34] = tested on: Calvarial osteoblast; assay: Cytotoxicity against Sprague-Dawley rat calvarial osteoblasts assessed as reduction in cell viability at 0.000001 to 1 uM after 48 hrs by MTT assay; assay type: cell-based
Method in brief: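 Osteoblasts came from pooled calvaria of 1-2-day-old Sprague-Dawley pups, isolated by sequential dispase/collagenase digestion. Cells were exposed to compound at 1 pM to 1 µM for 48 h, and viability was measured by MTT.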

[35] = tested on: Calvarial osteoblast; assay: Induction of osteoblast differentiation in Sprague-Dawley rat calvarial osteoblasts assessed as alkaline phosphatase activity at 0.000001 to 1 uM after 48 hrs using PNPP as substrate by spectrophotometric method relative to control; assay type: functional, cell-based; method in brief: as §7

inhibition [1]: Active
Ratio [2]: 0.81
Ratio [7]: 0.66
Ratio [11]: 1.41
Ratio [12]: 1.26
Ratio [16]: 1.45
Ratio [19]: 0.9
Ratio [21]: 1.45
Ratio [23]: 0.65
Compound: C[C@]12CC[C@@H]3c4ccc(O)cc4CC[C@H]3[C@@H]1CC[C@@H]2O [ESTRADIOL]
Activity [3]: 0.87 mm2
Activity [4]: 62.77 mJ
Activity_index [5]: 1.6
Ratio [6]: 11.09%
Activity [8]: 0.054 mm2
Activity [9]: 1.04 um3/um2/day
Activity [10]: 5.99 /millimeter
Activity [13]: 171.75 N/mm
Activity [14]: 1.55 /millimeter
Activity [15]: 1.06 micrometer/day
Activity [17]: 17.8 um
Activity [18]: 0.45 g
Activity [20]: 0.68 mm
Activity [22]: inactive

EC50 ([27]; Rattus norvegicus, Sprague-Dawley, Calvarial osteoblast, 48 h, read-out: EC50): 3.27 µM
Compound: COC(=O)c1cc2c([nH]c3ccccc32)c(C(c2nnnn2C(C)(C)C)N2CCN(c3ncccn3)CC2)n1 (stereo not drawn)
Activity [24]: Active
Activity [25]: Active
Emax at 0.0001 µM [26]: 80%
fold change (FC) [28]: 1.8 - 4.6
fold change (FC) [29]: 1.8 - 4.6
Activity [30]: 48%
fold change (FC) [31]: 1.8 - 4.6
Activity [32]: Active
Activity [33]: Active
Activity [34]: Non-Toxic

EC50 ([27]; calvarial osteoblast): Not Active
Emax [35]: inactive
Compound: COC(=O)c1cc2c([nH]c3ccccc32)c(C(NCc2ccc(C)cc2)c2nnnn2C(C)(C)C)n1 (stereo not drawn)

EC50 ([27]; calvarial osteoblast): Not Active
Emax [35]: inactive
Compound: COC(=O)c1cc2c([nH]c3ccccc32)c(C(NC(C)(C)C)c2nnnn2C(C)(C)C)n1 (stereo not drawn)
